Activity calls are given as the source filed them. No cut-off for these calls is given here.
Assays:
[1] = molecular target: cAMP and cAMP-inhibited cGMP 3',5'-cyclic phosphodiesterase 10A (Homo sapiens, UniProt Q9Y233); assay: Inhibition of recombinant human PDE10A using [3H]cAMP as substrate by scintillation proximity assay
In short: (§1)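 Scintillation proximity assay with [³H]cAMP as substrate, measuring hydrolysis of cAMP to AMP by recombinant human PDEs 1–11. Ki values are means of at least two experiments.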

[2] = molecular target: Phosphodiesterase 6; assay: Inhibition of recombinant human PDE6 using [3H]cAMP as substrate by scintillation proximity assay; format: protein assay; in short: as §1
[3] = tested on: Rattus norvegicus; assay: Antipsychotic activity in CD rat assessed as inhibition of MK-801-induced hyperactivity at 10 mg/kg, po relative to control; format: functional, organism-based; design: dose 10 mg/kg
In short: (§2)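 Male CD rats habituated to locomotor activity chambers 24 h before testing. On test day, MK-801 (0.3 mg/kg, sc) co-administered with PDE10 inhibitor (po), then rats placed in apparatus. Inhibition expressed as percent of activity in inhibitor + MK-801 group relative to vehicle + MK-801 group.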

[4] = molecular target: Phosphodiesterase 6 (Homo sapiens) (UniProt Q13956+P18545+P35913+O43924+P16499+P51160); assay: Inhibition of recombinant human PDE6 using [3H]cAMP as substrate at 1 uM by scintillation proximity assay; format: protein assay
[5] = AUC (0 to 6 hrs) in rat at 10 mg/kg, po; format: ADME, organism-based; design: time < 6 hr, dose 10 mg/kg, route oral; details: plasma
In short: (§3)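 Rat cassette-accelerated rapid screen, 10 mg/kg oral. Plasma exposure measured over 0–6 h. Brain drug concentration taken at 6 h. Brain/plasma ratio is brain over plasma drug concentration at 6 h.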

[6] = tested on: Rattus norvegicus; assay: Antipsychotic activity in CD rat assessed as inhibition of MK-801-induced hyperactivity at 30 mg/kg, po relative to control; format: functional, organism-based; design: dose 30 mg/kg; in short: as §2
[7] = molecular target: Phosphodiesterase 1 (Homo sapiens, UniProt P54750+Q01064+Q14123); assay: Inhibition of recombinant human PDE1 using [3H]cAMP as substrate by scintillation proximity assay; format: protein assay; in short: as §1
[8] = molecular target: Dual 3',5'-cyclic-AMP and -GMP phosphodiesterase 11A (Homo sapiens, UniProt Q9HCR9); assay: Inhibition of recombinant human PDE11 using [3H]cAMP as substrate by scintillation proximity assay; in short: as §1
Dual 3',5'-cyclic-AMP and -GMP phosphodiesterase 11A, sequence (Q9HCR9 whole entry): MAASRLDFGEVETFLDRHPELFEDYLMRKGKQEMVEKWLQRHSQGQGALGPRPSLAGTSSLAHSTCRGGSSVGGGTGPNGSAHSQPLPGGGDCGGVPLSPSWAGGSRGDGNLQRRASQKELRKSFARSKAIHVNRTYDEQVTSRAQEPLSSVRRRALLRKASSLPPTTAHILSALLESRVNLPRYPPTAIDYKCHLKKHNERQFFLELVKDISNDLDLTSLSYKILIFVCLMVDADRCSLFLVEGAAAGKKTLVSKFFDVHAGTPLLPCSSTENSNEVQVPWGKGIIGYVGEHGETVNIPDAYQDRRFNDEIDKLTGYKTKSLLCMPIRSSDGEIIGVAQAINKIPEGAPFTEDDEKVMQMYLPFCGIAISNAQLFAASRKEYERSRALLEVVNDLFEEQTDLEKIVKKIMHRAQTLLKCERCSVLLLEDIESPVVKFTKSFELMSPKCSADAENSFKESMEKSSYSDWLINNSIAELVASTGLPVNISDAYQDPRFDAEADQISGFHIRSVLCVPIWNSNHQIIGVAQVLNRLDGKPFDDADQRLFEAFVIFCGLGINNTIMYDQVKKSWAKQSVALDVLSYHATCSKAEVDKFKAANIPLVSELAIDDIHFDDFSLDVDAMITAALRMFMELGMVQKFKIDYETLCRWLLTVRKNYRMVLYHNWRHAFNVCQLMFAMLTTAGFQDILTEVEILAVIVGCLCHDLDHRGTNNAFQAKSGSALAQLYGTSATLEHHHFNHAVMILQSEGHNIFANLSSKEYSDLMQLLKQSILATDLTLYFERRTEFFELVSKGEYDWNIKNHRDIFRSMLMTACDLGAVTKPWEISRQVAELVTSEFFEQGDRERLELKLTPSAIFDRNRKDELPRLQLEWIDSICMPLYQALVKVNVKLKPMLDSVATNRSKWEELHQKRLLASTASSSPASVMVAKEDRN

[9] = molecular target: High affinity cGMP-specific 3',5'-cyclic phosphodiesterase 9A (Homo sapiens, UniProt O76083); assay: Inhibition of recombinant human PDE9 using [3H]cAMP as substrate by scintillation proximity assay; in short: as §1
High affinity cGMP-specific 3',5'-cyclic phosphodiesterase 9A, sequence (O76083 whole entry): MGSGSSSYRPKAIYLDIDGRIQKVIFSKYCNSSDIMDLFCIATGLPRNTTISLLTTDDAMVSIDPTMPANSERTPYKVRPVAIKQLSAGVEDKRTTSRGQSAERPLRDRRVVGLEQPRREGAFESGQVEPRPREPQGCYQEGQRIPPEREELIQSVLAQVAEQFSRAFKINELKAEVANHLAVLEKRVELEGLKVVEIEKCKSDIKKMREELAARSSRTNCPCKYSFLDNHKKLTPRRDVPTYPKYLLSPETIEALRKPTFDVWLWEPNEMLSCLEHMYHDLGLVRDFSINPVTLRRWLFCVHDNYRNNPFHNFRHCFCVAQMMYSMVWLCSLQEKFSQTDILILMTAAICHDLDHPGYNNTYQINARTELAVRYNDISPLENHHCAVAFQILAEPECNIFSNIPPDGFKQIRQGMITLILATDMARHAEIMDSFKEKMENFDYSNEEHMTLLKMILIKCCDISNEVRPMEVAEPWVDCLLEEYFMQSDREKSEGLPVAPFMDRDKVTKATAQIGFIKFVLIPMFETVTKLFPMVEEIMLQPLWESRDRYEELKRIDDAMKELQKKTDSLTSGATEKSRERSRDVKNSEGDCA

[10] = molecular target: 5-hydroxytryptamine receptor 7 (Homo sapiens) (UniProt P34969); assay: Inhibition of 5HT7 at 10 uM
5-hydroxytryptamine receptor 7 (Homo sapiens), sequence (P34969 whole entry): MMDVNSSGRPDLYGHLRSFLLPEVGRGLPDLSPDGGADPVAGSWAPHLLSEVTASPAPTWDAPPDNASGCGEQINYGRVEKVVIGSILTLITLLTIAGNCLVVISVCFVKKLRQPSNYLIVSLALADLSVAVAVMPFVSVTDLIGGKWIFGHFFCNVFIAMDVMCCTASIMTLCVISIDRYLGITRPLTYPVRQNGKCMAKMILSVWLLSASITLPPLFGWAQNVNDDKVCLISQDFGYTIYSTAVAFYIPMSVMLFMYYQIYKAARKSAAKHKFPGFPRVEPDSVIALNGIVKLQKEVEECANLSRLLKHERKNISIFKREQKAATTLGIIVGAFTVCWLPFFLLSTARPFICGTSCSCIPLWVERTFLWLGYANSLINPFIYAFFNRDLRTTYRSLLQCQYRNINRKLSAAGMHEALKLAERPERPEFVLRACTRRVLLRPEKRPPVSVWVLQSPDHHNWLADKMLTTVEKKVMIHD

[11] = molecular target: cGMP-specific 3',5'-cyclic phosphodiesterase (Homo sapiens, UniProt O76074); assay: Inhibition of recombinant human PDE5A using [3H]cAMP as substrate by scintillation proximity assay; in short: as §1
[12] = molecular target: Phosphodiesterase 7 (Homo sapiens, UniProt Q13946+Q9NP56); assay: Inhibition of recombinant human PDE7 using [3H]cAMP as substrate by scintillation proximity assay; format: protein assay; in short: as §1
[13] = molecular target: 5-hydroxytryptamine receptor 1B (Homo sapiens) (UniProt P28222); assay: Inhibition of 5HT1b at 10 uM
5-hydroxytryptamine receptor 1B (Homo sapiens), sequence (P28222 whole entry, canonical isoform): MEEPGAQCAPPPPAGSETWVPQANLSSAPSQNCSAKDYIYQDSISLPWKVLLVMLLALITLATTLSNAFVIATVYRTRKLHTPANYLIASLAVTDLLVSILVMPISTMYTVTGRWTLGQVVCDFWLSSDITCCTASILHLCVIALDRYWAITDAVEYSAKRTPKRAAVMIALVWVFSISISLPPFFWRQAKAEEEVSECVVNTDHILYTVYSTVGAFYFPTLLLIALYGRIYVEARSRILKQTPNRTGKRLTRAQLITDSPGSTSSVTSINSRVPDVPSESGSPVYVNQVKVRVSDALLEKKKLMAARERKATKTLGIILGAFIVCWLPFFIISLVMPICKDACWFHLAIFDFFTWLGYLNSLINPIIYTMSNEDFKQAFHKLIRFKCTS

[14] = molecular target: Casein kinase I isoform delta (Homo sapiens, UniProt P48730); assay: Inhibition of CK1delta
Casein kinase I isoform delta, sequence (P48730 whole entry, canonical isoform): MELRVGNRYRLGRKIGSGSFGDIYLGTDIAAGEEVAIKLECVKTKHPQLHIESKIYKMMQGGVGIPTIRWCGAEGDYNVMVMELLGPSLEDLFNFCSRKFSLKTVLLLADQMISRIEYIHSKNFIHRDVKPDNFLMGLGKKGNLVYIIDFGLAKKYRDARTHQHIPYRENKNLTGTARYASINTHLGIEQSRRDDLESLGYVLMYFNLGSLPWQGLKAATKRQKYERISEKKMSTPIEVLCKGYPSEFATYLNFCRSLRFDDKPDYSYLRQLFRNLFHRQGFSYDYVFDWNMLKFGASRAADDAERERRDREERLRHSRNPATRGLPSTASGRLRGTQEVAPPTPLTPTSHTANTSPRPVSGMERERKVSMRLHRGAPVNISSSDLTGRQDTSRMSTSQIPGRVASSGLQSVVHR

[15] = Plasma protein binding in rat; format: ADME, cell-free; details: read-out: PPB (converted)
[16] = Ratio of drug level in brain to plasma in rat at 10 mg/kg, po at 6 hrs; format: ADME, organism-based; design: dose 10 mg/kg, route oral; details: read-out: BPR; in short: as §3
[17] = molecular target: T1, 5-hydroxytryptamine receptor 3A (Homo sapiens) (UniProt P46098); assay: Inhibition of 5HT3 at 10 uM
T1 sequence (whole entry): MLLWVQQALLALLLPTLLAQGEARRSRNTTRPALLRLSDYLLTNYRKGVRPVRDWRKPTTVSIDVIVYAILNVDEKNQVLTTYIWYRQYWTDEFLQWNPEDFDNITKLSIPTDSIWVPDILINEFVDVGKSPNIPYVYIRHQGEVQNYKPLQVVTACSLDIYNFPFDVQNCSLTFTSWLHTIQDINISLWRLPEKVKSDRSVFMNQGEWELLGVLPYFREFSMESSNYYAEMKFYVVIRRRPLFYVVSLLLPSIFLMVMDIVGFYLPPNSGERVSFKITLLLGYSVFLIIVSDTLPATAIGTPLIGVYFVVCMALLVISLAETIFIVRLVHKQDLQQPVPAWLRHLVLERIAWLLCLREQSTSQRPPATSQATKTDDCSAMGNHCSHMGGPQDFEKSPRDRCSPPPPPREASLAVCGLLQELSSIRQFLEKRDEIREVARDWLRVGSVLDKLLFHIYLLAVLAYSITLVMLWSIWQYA

[18] = molecular target: Phosphodiesterase 3 (Homo sapiens, UniProt Q14432+Q13370); assay: Inhibition of recombinant human PDE3 using [3H]cAMP as substrate by scintillation proximity assay; format: protein assay; in short: as §1
[19] = molecular target: cGMP-dependent 3',5'-cyclic phosphodiesterase (Homo sapiens, UniProt O00408); assay: Inhibition of recombinant human PDE2 using [3H]cAMP as substrate by scintillation proximity assay; in short: as §1
cGMP-dependent 3',5'-cyclic phosphodiesterase, sequence (O00408 whole entry): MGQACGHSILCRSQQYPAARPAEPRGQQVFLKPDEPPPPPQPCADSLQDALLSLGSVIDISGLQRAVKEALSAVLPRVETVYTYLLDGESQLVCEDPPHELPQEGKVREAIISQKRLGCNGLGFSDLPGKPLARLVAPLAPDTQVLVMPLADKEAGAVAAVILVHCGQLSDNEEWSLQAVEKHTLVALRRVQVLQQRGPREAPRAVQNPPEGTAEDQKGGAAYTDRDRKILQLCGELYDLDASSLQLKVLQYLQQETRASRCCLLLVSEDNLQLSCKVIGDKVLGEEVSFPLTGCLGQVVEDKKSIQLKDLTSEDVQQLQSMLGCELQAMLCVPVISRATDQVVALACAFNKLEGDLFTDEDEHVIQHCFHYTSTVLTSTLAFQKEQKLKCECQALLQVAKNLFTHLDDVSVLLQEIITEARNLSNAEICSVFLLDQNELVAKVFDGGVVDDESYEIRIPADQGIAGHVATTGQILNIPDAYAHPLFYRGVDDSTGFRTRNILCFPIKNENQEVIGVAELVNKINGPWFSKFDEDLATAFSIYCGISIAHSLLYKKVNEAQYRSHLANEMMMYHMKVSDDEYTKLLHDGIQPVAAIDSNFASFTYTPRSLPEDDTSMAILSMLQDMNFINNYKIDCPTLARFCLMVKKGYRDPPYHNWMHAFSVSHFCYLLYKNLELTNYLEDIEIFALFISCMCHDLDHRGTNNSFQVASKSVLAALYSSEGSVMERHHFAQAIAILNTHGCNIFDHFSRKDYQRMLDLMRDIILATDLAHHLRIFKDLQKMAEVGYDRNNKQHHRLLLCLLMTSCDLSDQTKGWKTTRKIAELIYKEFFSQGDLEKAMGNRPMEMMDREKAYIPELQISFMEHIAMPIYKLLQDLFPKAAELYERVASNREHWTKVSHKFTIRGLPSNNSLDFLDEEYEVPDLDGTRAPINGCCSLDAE

[20] = molecular target: Phosphodiesterase 4 (Homo sapiens, UniProt P27815+Q08499+Q07343+Q08493); assay: Inhibition of recombinant human PDE4 using [3H]cAMP as substrate by scintillation proximity assay; format: protein assay; in short: as §1
[21] = molecular target: Phosphodiesterase 8 (Homo sapiens, UniProt O95263+O60658); assay: Inhibition of recombinant human PDE8 using [3H]cAMP as substrate by scintillation proximity assay; format: protein assay; in short: as §1
[22] = Drug uptake in rat brain at 10 mg/kg, po after 6 hrs; format: ADME, organism-based; design: dose 10 mg/kg, route oral; details: read-out: Drug uptake; in short: as §3
[23] = species: Homo sapiens; assay: Selectivity ratio of Ki for recombinant human PDE2 to Ki for recombinant human PDE10A
In short: (§4)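 Recombinant human PDE enzymes (PDE1–11) were tested in a scintillation proximity assay with [³H]cAMP as substrate, measuring hydrolysis of cAMP to AMP. Ki values are means of at least two experiments. The ratio is the Ki for each off-target PDE divided by the PDE10A Ki.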

[24] = species: Homo sapiens; assay: Selectivity ratio of Ki for recombinant human PDE8 to Ki for recombinant human PDE10A; in short: as §4
[25] = species: Homo sapiens; assay: Selectivity ratio of Ki for recombinant human PDE1 to Ki for recombinant human PDE10A; in short: as §4
[26] = species: Homo sapiens; assay: Selectivity ratio of Ki for recombinant human PDE4 to Ki for recombinant human PDE10A; in short: as §4
[27] = species: Homo sapiens; assay: Selectivity ratio of Ki for recombinant human PDE7 to Ki for recombinant human PDE10A; in short: as §4
[28] = species: Homo sapiens; assay: Selectivity ratio of Ki for recombinant human PDE5A to Ki for recombinant human PDE10A; in short: as §4
[29] = species: Homo sapiens; assay: Selectivity ratio of Ki for recombinant human PDE3 to Ki for recombinant human PDE10A; in short: as §4
[30] = species: Homo sapiens; assay: Selectivity ratio of Ki for recombinant human PDE6 to Ki for recombinant human PDE10A; in short: as §4
[31] = species: Homo sapiens; assay: Selectivity ratio of Ki for recombinant human PDE11 to Ki for recombinant human PDE10A; in short: as §4
[32] = species: Homo sapiens; assay: Selectivity ratio of Ki for recombinant human PDE9 to Ki for recombinant human PDE10A; in short: as §4

cAMP and cAMP-inhibited cGMP 3',5'-cyclic phosphodiesterase 10A, sequence (Q9Y233 whole entry): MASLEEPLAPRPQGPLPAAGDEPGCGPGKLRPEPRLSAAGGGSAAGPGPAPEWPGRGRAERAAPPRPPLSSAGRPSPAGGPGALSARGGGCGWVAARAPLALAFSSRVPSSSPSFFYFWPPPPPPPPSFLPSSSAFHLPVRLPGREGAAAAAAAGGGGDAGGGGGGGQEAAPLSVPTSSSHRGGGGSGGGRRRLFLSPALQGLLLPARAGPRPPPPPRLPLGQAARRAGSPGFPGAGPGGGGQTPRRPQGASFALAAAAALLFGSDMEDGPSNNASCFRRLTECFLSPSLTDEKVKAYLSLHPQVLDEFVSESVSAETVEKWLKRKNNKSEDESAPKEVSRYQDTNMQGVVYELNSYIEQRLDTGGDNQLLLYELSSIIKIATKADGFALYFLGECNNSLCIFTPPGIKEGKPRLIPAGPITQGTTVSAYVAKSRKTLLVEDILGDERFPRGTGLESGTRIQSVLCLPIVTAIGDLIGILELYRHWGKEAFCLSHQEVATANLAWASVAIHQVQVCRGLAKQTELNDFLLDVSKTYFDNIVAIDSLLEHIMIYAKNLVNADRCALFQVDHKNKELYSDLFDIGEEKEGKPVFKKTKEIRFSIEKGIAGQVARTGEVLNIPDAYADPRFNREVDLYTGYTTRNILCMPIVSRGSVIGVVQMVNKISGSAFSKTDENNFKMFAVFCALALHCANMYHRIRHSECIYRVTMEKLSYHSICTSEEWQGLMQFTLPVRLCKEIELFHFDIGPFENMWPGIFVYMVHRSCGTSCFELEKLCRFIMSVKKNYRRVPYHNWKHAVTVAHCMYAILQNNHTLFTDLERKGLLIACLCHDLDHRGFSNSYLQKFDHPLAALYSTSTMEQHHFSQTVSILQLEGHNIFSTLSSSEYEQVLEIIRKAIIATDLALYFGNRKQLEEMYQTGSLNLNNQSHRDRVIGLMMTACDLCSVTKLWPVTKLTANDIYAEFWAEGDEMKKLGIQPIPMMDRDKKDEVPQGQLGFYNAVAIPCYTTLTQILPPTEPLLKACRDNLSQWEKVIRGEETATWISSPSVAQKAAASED

COc1cc(C)c2nc3[nH]nc(C)c3c(NCC3CNCCO3)c2c1 (stereo unspecified)
Ki [1]: 5 nM | Ki [2]: 13882 nM

COc1cc(C)c2nc3[nH]nc(C)c3c(N3CCCCC3)c2c1
Ki [1]: 363 nM

COc1cc(C)c2nc3[nH]nc(C)c3c(OC3CCOCC3)c2c1
inhibition [3]: inactive | Ki [1]: 3.1 nM | inhibition [4]: 30% | AUC(0-t) at 6 h [5]: 10.6 µM·h | inhibition [6]: Active

COc1cc(C)c2nc3[nH]nc(C)c3c(N3CCNCC3)c2c1
Ki [7]: >= 770 nM | Ki [8]: ≥ 770 nM | Ki [9]: ≥ 770 nM | inhibition [10]: 54% | Ki [11]: > 100000 nM | Ki [12]: >= 770 nM | inhibition [13]: 54% | IC50 [14]: 320 nM | fraction unbound [15]: 0.16 | Kp at 6 h [16]: 1.2 | inhibition [17]: 54% | Ki [18]: >= 770 nM | Ki [19]: ≥ 770 nM | AUC(0-t) at 6 h [5]: 3.3 µM·h | Ki [20]: >= 770 nM | Ki [2]: >= 770 nM | Ki [21]: >= 770 nM | concentration at 6 h [22]: 123 ng/g

Cc1cc(Cl)cc2c(N3CCNCC3)c3c(C)n[nH]c3nc12
Ki [1]: 35 nM | AUC(0-t) at 6 h [5]: 0.14 µM·h

COc1cc(C)c2nc3[nH]nc(C)c3c(N3CCC(O)CC3)c2c1
Ki [1]: 14 nM | concentration at 6 h [22]: < 10 ng/g

COc1cc(C)c2nc3[nH]nc(C)c3c(N3CCCNCC3)c2c1
Ki [1]: 15 nM

COc1cc(C)c2nc3[nH]nc(C)c3c(N3CCCC(CO)C3)c2c1 (racemic)
Ki [1]: 29 nM | concentration at 6 h [22]: < 10 ng/g

Cc1n[nH]c2nc3ccc(Cl)cc3c(N3CCNCC3)c12
Ki [1]: 419 nM

COc1cc(C)c2nc3[nH]nc(C)c3c(NCCC3CCOCC3)c2c1
Ki [1]: 409 nM

COc1cc(C)c2nc3[nH]nc(C)c3c(N3CCC(N)CC3)c2c1
Ki [1]: 1 nM | concentration at 6 h [22]: < 10 ng/g

COc1cc(C)c2nc3[nH]nc(C)c3c(N3CCOC(CO)C3)c2c1 (racemic)
Ki [1]: 9.6 nM | concentration at 6 h [22]: < 10 ng/g

Cc1n[nH]c2nc3ccccc3c(N3CCNCC3)c12
Ki [1]: 550 nM

COc1cc(C)c2nc3[nH]nc(C)c3c(N3CCCOCC3)c2c1
Ratio Ki [23]: > 1450 | Ki [1]: 3.6 nM | Ratio Ki [24]: > 1450 | Ratio Ki [25]: > 1450 | Ratio Ki [26]: > 1450 | Kp at 6 h [16]: 0.3 | Ratio Ki [27]: > 1450 | AUC(0-t) at 6 h [5]: 11 µM·h | Ratio Ki [28]: > 1450 | Ratio Ki [29]: > 1450 | Ratio Ki [30]: > 1450 | inhibition [6]: Active | Ratio Ki [31]: > 1450 | Ratio Ki [32]: > 1450

COc1cc(C)c2nc3[nH]nc(C)c3c(NCC3CCNCC3)c2c1
Ki [1]: 15 nM | Ki [2]: 14782 nM
